Data set [1] can be described thus: Biodistribution in OFA rat eyes at 1 mg/kg, iv after 2 hrs. In kind it is ADME, organism-based. Also noted: dose 1 mg/kg, route intravenous. Particulars: eye, read-out: Drug uptake. Summed up:
(§1)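 OFA rats (n = 10) dosed 1 mg/kg by iv bolus via penis vein in 10% DMA/90% PEG200. Plasma and tissue homogenates in borate buffer 0.1 M pH 11.5 were extracted with ethyl ether and analysed by LC. Plasma AUC was computed over 0–6 h.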

Data set [2] relates to Rattus norvegicus. Nature of the data set: Induction of neosynthetized 2,3 mono-epoxysqualene synthesis in OFA rat liver at 2 mg/kg, po after 8 hrs relative to BIBB 515. In kind it is functional. In short, it runs like this:
(§2)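 Male OFA rats dosed orally at 2 mg/kg. Sterol synthesis was labelled by ip [14C]mevalonate (370 kBq) for the final hour, giving 3 h or 8 h total exposure. Lens and liver lipids were extracted with isopropanol, separated by TLC, and cholesterol and MES radioactivity quantified by phosphorimaging. Cholesterol inhibition is relative to vehicle-treated rats, and MES as % of BIBB 515-treated rats (100%).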

The test system of data set [3] is Rattus norvegicus. As to the kind of experiment: Induction of neosynthetized 2,3 mono-epoxysqualene synthesis in OFA rat lens at 2 mg/kg, po after 3 hrs relative to BIBB 515. Format: functional, Lens of camera-type eye. Summed up:
as §2

Data set [4] deals with Rattus norvegicus. As to the kind of experiment: Induction of neosynthetized 2,3 mono-epoxysqualene synthesis in OFA rat liver at 2 mg/kg, po after 3 hrs relative to BIBB 515. In kind it is functional. In short, it runs like this: as §2
Data set [5] has as its system Rattus norvegicus. Nature of the data set: Inhibition of neosynthetized cholesterol synthesis in OFA rat liver at 2 mg/kg, po after 3 hrs. In kind it is functional. In short, it runs like this: as §2
A short description of data set [6]: Biodistribution in OFA rat eyes at 1 mg/kg, iv after 6 hrs. Format: ADME, organism-based. Also on record: dose 1 mg/kg, route intravenous. Particulars: eye, read-out: Drug uptake. In short, it runs like this:
as §1

In data set [7] the test system is Rattus norvegicus. As to the kind of experiment: Induction of neosynthetized 2,3 mono-epoxysqualene synthesis in OFA rat lens at 2 mg/kg, po after 8 hrs relative to BIBB 515. Format: functional, Lens of camera-type eye. Summed up: as §2
In data set [8] the test system is Rattus norvegicus. As to the kind of experiment: Inhibition of neosynthetized cholesterol synthesis in OFA rat lens at 2 mg/kg, po after 3 hrs. Format: functional. As to conditions: Lens of camera-type eye. In short, it runs like this:
as §2

Data set [9] has as its system Rattus norvegicus. As to the kind of experiment: Inhibition of neosynthetized cholesterol synthesis in OFA rat liver at 2 mg/kg, po after 8 hrs. Format: functional. In short, it runs like this:
as §2

The nature of data set [10]: AUC (0 to 6 hrs) in OFA rat at 1 mg/kg, iv. Format: ADME, organism-based. Also on record: time < 6 hr, dose 1 mg/kg, route intravenous. As to conditions: plasma. In short, it runs like this:
as §1

A short description of data set [11]: Biodistribution in OFA rat liver at 1 mg/kg, iv after 6 hrs. In kind it is ADME, organism-based. Also on record: dose 1 mg/kg, route intravenous. As to conditions: read-out: Drug uptake. In short, it runs like this: as §1
A short description of data set [12]: Biodistribution in OFA rat liver at 1 mg/kg, iv after 2 hrs. Format: ADME, organism-based. Also on record: dose 1 mg/kg, route intravenous. Particulars: read-out: Drug uptake. Summed up: as §1
Data set [13] in a line: Metabolic stability in rat liver microsomes assessed as intrinsic clearance […]. In kind it is ADME, Microsome. Background: Microsomes from liver hold many membrane-bound enzymes, among them those of drug oxidation.
In data set [14] the test system is Rattus norvegicus. Nature of the data set: Inhibition of neosynthetized cholesterol synthesis in OFA rat lens at 2 mg/kg, po after 8 hrs. Format: functional. Particulars: Lens of camera-type eye. In short, it runs like this:
as §2

Data set [15] deals with T1, Lanosterol synthase (Homo sapiens, UniProt P48449).
T1 sequence (P48449 whole entry): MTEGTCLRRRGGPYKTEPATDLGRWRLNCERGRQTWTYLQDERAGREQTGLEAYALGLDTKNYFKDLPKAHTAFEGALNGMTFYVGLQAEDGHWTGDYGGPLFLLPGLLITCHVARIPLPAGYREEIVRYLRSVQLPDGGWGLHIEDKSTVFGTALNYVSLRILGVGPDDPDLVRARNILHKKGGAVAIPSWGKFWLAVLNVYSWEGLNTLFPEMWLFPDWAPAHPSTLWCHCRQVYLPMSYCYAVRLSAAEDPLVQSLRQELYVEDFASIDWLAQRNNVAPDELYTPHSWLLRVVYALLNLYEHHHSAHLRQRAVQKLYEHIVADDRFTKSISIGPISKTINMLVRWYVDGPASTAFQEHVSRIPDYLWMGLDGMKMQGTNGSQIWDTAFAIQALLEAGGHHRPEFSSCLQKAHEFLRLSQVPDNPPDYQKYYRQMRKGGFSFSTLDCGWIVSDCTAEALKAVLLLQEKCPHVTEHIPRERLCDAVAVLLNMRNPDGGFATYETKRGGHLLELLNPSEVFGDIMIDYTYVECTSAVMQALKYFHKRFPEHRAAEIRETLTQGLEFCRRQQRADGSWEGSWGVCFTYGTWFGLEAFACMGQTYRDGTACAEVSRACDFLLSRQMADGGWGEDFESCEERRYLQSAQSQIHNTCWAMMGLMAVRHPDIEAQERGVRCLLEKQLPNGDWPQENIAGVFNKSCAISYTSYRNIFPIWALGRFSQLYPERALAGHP
As to the kind of experiment: Inhibition of 2,3-oxidosqualene-lanosterol cyclase. Summed up: (§3)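 HepG2 cells were incubated 24 h with compound in BME with 10% fetal calf serum, then labelled with [14C]mevalonate (7.4 kBq). Lipids were extracted with heptane/isopropanol and separated by TLC. [14C]cholesterol, MES and DES were identified against standards and quantified by phosphorimaging, scoring cholesterol synthesis inhibition together with MES/DES formation.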

Data set [16] deals with Rattus norvegicus. Nature of the data set: Ocular toxicity in Sprague-Dawley rat assessed as opacification of anterior lens at 30 mg/kg, po administered once daily for 21 days. Format: organism-based, Lens of camera-type eye. Also noted: dose 30 mg/kg, route oral. As to conditions: in vivo, 504 h. Summed up:
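Sprague–Dawley rats (male and female, n = 3) were dosed orally once daily for 21 days. Anterior lens opacification was scored from 0 to 6 (4 marked, 5 very marked, 6 severe), with histological examination of the eye.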

The subject of data set [17] is Rattus norvegicus. As to the kind of experiment: Inhibition of 2,3-oxidosqualene-lanosterol cyclase in male Sprague-Dawley rat assessed as 2,3 mono-epoxysqualene appearance in liver at 30 mg/kg, po administered once daily for 21 days. Format: functional, organism-based. Also on record: dose 30 mg/kg. In short, it runs like this:
(§4)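 Sprague–Dawley rats (3 per sex) were dosed orally once daily for 21 days. On day 21, 3 h after the last dose, rats were sacrificed and hepatic lipids extracted and separated by TLC. MES was visualised with 5% phosphomolybdic acid in isopropanol, and MES mass quantified by densitometry.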

The test system of data set [18] is Rattus norvegicus. As to the kind of experiment: Inhibition of 2,3-oxidosqualene-lanosterol cyclase in male Sprague-Dawley rat assessed as 2,3 mono-epoxysqualene appearance in liver at 2 mg/kg, po administered once daily for 21 days. Also on record: dose 2 mg/kg. In kind it is functional, organism-based. Summed up:
as §4

The test system of data set [19] is Rattus norvegicus. Nature of the data set: Inhibition of 2,3-oxidosqualene-lanosterol cyclase in female Sprague-Dawley rat assessed as 2,3 mono-epoxysqualene appearance in liver at 30 mg/kg, po administered once daily for 21 days. Format: functional, organism-based. Also on record: dose 30 mg/kg. In short, it runs like this: as §4
Data set [20] has as its system Rattus norvegicus. Nature of the data set: Inhibition of 2,3-oxidosqualene-lanosterol cyclase in female Sprague-Dawley rat assessed as 2,3 mono-epoxysqualene appearance in liver at 10 mg/kg, po administered once daily for 21 days. Format: functional, organism-based. Also on record: dose 10 mg/kg. In short, it runs like this: as §4
Data set [21] has as its system Rattus norvegicus. Nature of the data set: Inhibition of 2,3-oxidosqualene-lanosterol cyclase in female Sprague-Dawley rat assessed as 2,3 mono-epoxysqualene appearance in liver at 2 mg/kg, po administered once daily for 21 days. In kind it is functional, organism-based. Also on record: dose 2 mg/kg. Summed up: as §4
The subject of data set [22] is Rattus norvegicus. As to the kind of experiment: Inhibition of 2,3-oxidosqualene-lanosterol cyclase in male Sprague-Dawley rat assessed as 2,3 mono-epoxysqualene appearance in liver at 10 mg/kg, po administered once daily for 21 days. Format: functional, organism-based. Also noted: dose 10 mg/kg. Summed up:
as §4

The target of data set [23] is T2, Lanosterol synthase (Homo sapiens) (UniProt P48449).
T2 sequence (whole entry): T1 sequence (P48449 whole entry)
As to the kind of experiment: Inhibition of 2,3-oxidosqualene-lanosterol cyclase at 200 nM. Summed up:
as §3

The source made the active and inactive calls. The calls are words filed in the database; no cut-off is given here.

For orientation: inhibition in vivo means how much of the control response was suppressed. Read a low inhibition in vivo as a weak effect. As usually defined, the AUC(0-t) is exposure summed from dosing to a finite time, without extrapolation to infinity. The low end stands for low exposure, the high end for high exposure. For orientation: CLint scaled means the capacity of the preparation to metabolise the compound, expressed as a volume cleared per time. Broadly, the IC50 is the concentration needed to halve the response being measured. As usually defined, the EC50 is the concentration needed to bring the measured effect to its halfway point. A lower EC50 goes with higher potency in that assay.

As to `O=C(c1ccc(Cl)cc1)N1CCC(=Cc2ccc(C3=NCCO3)cc2)CC1`, the concentration at 2 h in data set [1] is less than 10 ng/g; in [12], 301 ng/g. Further, the Activity in data set [2], in data set [3], in data set [4] and in [7] was 100% in each case. For the same molecule, the inhibition in vivo at 2 mg/kg worked out at 85% in data set [5], 79% in data set [8], 40% in data set [9] and 61% in data set [14]. For the same molecule, the values for the concentration at 6 h in data set [6] and in data set [11] were less than 10 ng/g and 169 ng/g, respectively. Also, the AUC(0-t) at 6 h in data set [10] came out at 1030 ng·h/mL. The CLint scaled in data set [13] was 2.3 mL/min/g.

As for `COc1ccc(C(=O)N2CCN(Cc3ccc(-c4ccncc4)cc3)CC2)cc1`, in data set [15], the IC50 was 2510 nM.

With `N#Cc1ccc(S(=O)(=O)NCCc2ccc(C(O)c3cccnc3)cc2)cc1` (racemic), the EC50 in [15] was 100 nM.

Turning to `CN(C)Cc1ccc(-c2ccc(CCNS(=O)(=O)c3ccc(C#N)cc3)cc2)cc1`, the Activity in [4] is recorded as 6%. Moreover, in data set [5], at 2 mg/kg the inhibition in vivo was 47%. This molecule returned an IC50 in data set [15] of 28 nM. Besides, in [13], the CLint scaled came to 9.9 mL/min/g.

`CN(C)Cc1ccc(CN2CCN(S(=O)(=O)c3ccc(Cl)cc3)CC2)cc1` showed an Activity in [4] of 55%. The same molecule gave an inhibition in vivo at 2 mg/kg in data set [5] of 74%. The IC50 in [15] came to 32 nM. For the same molecule, the CLint scaled in data set [13] stood at 2.5 mL/min/g.

`CN1CCN(c2ccc(CN3CCN(S(=O)(=O)c4ccc(Cl)cc4)CC3)cc2)CC1`: the concentration at 2 h is 278 ng/g in data set [1] and 6600 ng/g in data set [12]. Further, the Activity in data set [2] is 232%; in data set [16], “Toxic”; in data set [3], 162%; in [4], 111%; in [7], 29%; in [17], “Toxic”. The Activity entry in data set [18], in data set [19], in data set [20], in data set [21] and in [22] was “Toxic” each time. The inhibition in vivo at 2 mg/kg is 75% in data set [5], 67% in data set [8], 62% in [9] and 67% in [14]. The values for the concentration at 6 h in [6] and in data set [11] were 123 ng/g and 3270 ng/g, respectively. The IC50 in [15] amounted to 6 nM. Also, the AUC(0-t) at 6 h in data set [10] is 97 ng·h/mL. In data set [13], the intrinsic metabolic clearance (CLint scaled) was 5.4 mL/min/g.

`O=S(=O)(NCCc1ccc(-c2ccc(CN3CCCC3)cc2)cc1)c1ccc(Cl)cc1` returned an IC50 in [15] of 63 nM.

In turn, `O=C(c1ccc(Cl)cc1)N1CCN(Cc2ccc(-c3ccncc3)cc2)CC1` displayed an Activity in data set [4] of 55%. Besides, the inhibition in vivo at 2 mg/kg in [5] worked out at 64%. For the same molecule, the IC50 in data set [15] was 3 nM. For the same molecule, the CLint scaled in data set [13] turned out to be 6 mL/min/g.

For the molecule `CN(C)Cc1ccc(CN2CCN(C(=O)c3ccc(OC(F)(F)F)cc3)CC2)cc1`, the concentration at 2 h worked out at 260 ng/g in data set [1] and 2420 ng/g in data set [12]. The Activity came to 241% in data set [2], 175% in [3], 100% in data set [4] and 51% in data set [7]. For the same molecule, the inhibition in vivo at 2 mg/kg in data set [5] came to 83%; in [8], 64%; in data set [9], 69%; in [14] it was 66%. The concentration at 6 h in [6] worked out at 194 ng/g; in data set [11] it was 1320 ng/g. The IC50 in data set [15] was determined as 20 nM. Moreover, the AUC(0-t) at 6 h in [10] was 362 ng·h/mL. For the same molecule, in data set [13], the CLint scaled came to 3.6 mL/min/g.

For `O=C(c1ccc(Cl)cc1)N1CCN(Cc2ccc(-c3ccn[nH]3)cc2)CC1`, the outcome in data set [23] was inactive.

Values taken from ChEMBL document CHEMBL1150355, “Design and evaluation of a novel series of 2,3-oxidosqualene cyclase inhibitors with low systemic exposure, relationship between pharmacokinetic properties and ocular toxicity” (Bioorg Med Chem, 2008).
